Data on 3 compounds can be found in ChEMBL document CHEMBL4145471, “New 1,5 and 2,5-disubstituted tetrazoles-dependent activity towards surface barrier of Candida albicans” (Eur J Med Chem, 2018).

Calls of active or inactive are those of the source. No cut-off for these calls is given here. Where only a bound is given, the exact number is not on record here.

The test system of data set [1] is Candida albicans. The data set can be described thus: Antifungal activity against Candida albicans ATCC 90028 assessed as reduction in cell adherence to human Caco2 cells at 256 ug/ml preincubated for 2 hrs followed by compound washout and resuspended in RPMI medium measured after 18 hrs by colony counting assay relative to control. The format is functional. Also on record: scale not given: the % may be the effect or the level left. In short, it runs like this: (§1)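 Yeasts grown 18 h in YEPD at 30°C, then exposed at 10^4/mL to compound in RPMI for 2 h at 35°C with shaking. Washed twice in PBS, resuspended in RPMI and added to Caco-2 monolayers (18 h culture in EMEM/10% FCS) for 2 h at 37°C, 5% CO2. Non-adherent cells rinsed off, Caco-2 lysed with water, and adherent yeasts counted as colonies on Sabouraud agar after 18 h at 30°C. Expressed as % of cells added versus untreated; three experiments.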

The test system of data set [2] is Candida albicans. Description: Induction of necrosis in Candida albicans ATCC 90028 biofilms assessed as loss of cell membrane integrity at 0.03 ug/ml after 18 hrs by propidium iodide/acridine orange staining based confocal laser scanning microscopic analysis. The format is functional, organism-based. In short, it runs like this:
(§2)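 Caco-2-free model: the TR146 epithelial layer, 21 days post-seeding on filter inserts, was inoculated with 1.0–1.2×10^5/mL log-phase ATCC 90028 yeast. Biofilms were treated at 256, 16 or 0.0313 µg/mL for 18–48 h at 37°C in 5% CO2 and washed with PBS. Unfixed cells were stained with propidium iodide (5 µg/mL) and acridine orange, then imaged by confocal laser scanning microscopy.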

Data set [3] relates to Candida albicans. Description: Antifungal activity against Candida albicans ATCC 90028 assessed as reduction in cell adherence to human Caco2 cells at 16 ug/ml preincubated for 2 hrs followed by compound washout and resuspended in RPMI medium measured after 18 hrs by colony counting assay relative to control. Also on record: scale not given: the % may be the effect or the level left. The format is functional. In short, it runs like this:
as §1

A short description of data set [4]: Toxicity in Galleria mellonella larvae assessed as survival at 0.0313 ug/ml after 96 hrs relative to control. The format is organism-based. The following applies: in vivo. In short, it runs like this: (§3)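 Uninfected larvae, groups of 10, injected with compound in RPMI at 256, 16 or 0.0313 µg/mL; PBS-injected larvae as controls. Kept at 37°C in darkness up to 96 h, monitored daily; death is no response to physical stimuli. Mobility, cocoon formation, melanization and survival scored as health index. Three independent experiments, samples in duplicate; Wilcoxon signed-rank test vs control.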

The subject of data set [5] is Candida albicans. Description: Induction of necrosis in Candida albicans ATCC 90028 biofilms assessed as loss of cell membrane integrity at 16 ug/ml after 18 hrs by propidium iodide/acridine orange staining based confocal laser scanning microscopic analysis. The format is functional, organism-based. In short, it runs like this:
as §2

In data set [6] the test system is Candida albicans. Description: Antifungal activity against Candida albicans ATCC 90028 infected in Galleria mellonella larvae assessed as survival at 16 ug/ml treated for 30 to 60 mins post infection and measured after 48 hrs. It counts as functional, organism-based. In short, it runs like this: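 G. mellonella larvae (195±17 mg, ethanol-disinfected) were given 10 µL C. albicans suspension into the last right proleg. A single 10 µL dose at 16 µg/mL in RPMI (diluted from 1600 µg/mL stock) went into the last left proleg, either 30 min or 1 h after infection or 1 h or 30 min before it. Survival was checked every 24 h for 2 days. Untreated infected larvae and PBS-injected larvae served as controls; ≥3 independent experiments, mean±SEM.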

A short description of data set [7]: Toxicity in Galleria mellonella larvae assessed as survival at 16 ug/ml after 96 hrs relative to control. The format is organism-based. The following applies: in vivo. In short, it runs like this: as §3
Data set [8] concerns Candida albicans. The data set can be described thus: Induction of necrosis in Candida albicans ATCC 90028 protoplast at 16 ug/ml after 18 hrs Annexin V-FITC/propidium iodide staining based flow cytometry (reference value: 40.48 +/- 16.81%). It counts as functional. In general terms: Flow cytometry measures light scatter and fluorescence of single cells or particles in a stream.

Data set [9] in a line: Toxicity in Galleria mellonella larvae assessed as survival at 256 ug/ml after 96 hrs relative to control. Particulars: in vivo. The format is organism-based. In short, it runs like this: as §3
The subject of data set [10] is Candida albicans. Description: Induction of early apoptosis in Candida albicans ATCC 90028 biofilms assessed as chromatin condensation at 0.03 ug/ml after 18 hrs by propidium iodide/acridine orange staining based confocal laser scanning microscopic analysis. It counts as functional, organism-based. In short, it runs like this: as §2
Data set [11] relates to Candida albicans. The data set can be described thus: Antifungal activity against Candida albicans ATCC 90028 infected in Galleria mellonella larvae assessed as survival at 16 ug/ml treated for 30 to 60 mins post infection. It counts as functional. In short, it runs like this: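 Larvae (195±17 mg, ethanol-disinfected) injected with 10 µL C. albicans suspension into last right proleg; single 10 µL dose (16 µg/mL in RPMI, diluted from 1600 µg/mL stock) into last left proleg 30 min or 1 h later. Controls: infected untreated and PBS-injected. Survival monitored every 24 h for 2 days; health index scored. At least three independent experiments.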

For data set [12], the system named is Candida albicans. Description: Induction of apoptosis in Candida albicans ATCC 90028 protoplast assessed as viable cells at 16 ug/ml after 18 hrs Annexin V-FITC/propidium iodide staining based flow cytometry ( Rvb = 59.19 +/- 11%). It counts as functional.
For data set [13], the system named is Candida albicans. Description: Induction of apoptosis in Candida albicans ATCC 90028 protoplast assessed as early apoptotic cells at 16 ug/ml after 18 hrs Annexin V-FITC/propidium iodide staining based flow cytometry ( Rvb = 0.13 +/- 0.06%). The format is functional.
The subject of data set [14] is Candida albicans. Description: Antifungal activity against Candida albicans ATCC 90028 assessed as growth inhibition at 100 ug/ml after 7 days in presence of sorbitol by M27-A3 microdilution method. It counts as functional, organism-based. In short, it runs like this: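 Osmotic protection variant of M27-A3. Tetrazoles serially diluted (1.04-400 µg/mL) in Sabouraud dextrose broth; inoculum 1.7×10^3 CFU/mL in SDB with sorbitol at 0.8 M final. Plates at 35°C, read visually and at OD405 after 2 and 7 days; triplicate.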
(In broth dilution the organism is exposed to a series of concentrations in liquid medium.)

Data set [15] relates to Candida albicans. Description: Antifungal activity against Candida albicans ATCC 90028 assessed as total FIC index at 80 ug/ml in presence of fluconazol after 48 hrs by checkerboard-based XTT assay. It counts as functional. In short, it runs like this:
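Checkerboard against strain ATCC 90028, inoculum per M27-A3: fluconazole 80-1.25 µg/mL on one axis, tetrazole 80-1.25 µg/mL on the other. Plates at 35°C for 48 h, then XTT metabolic reduction read at 475 nm (660 nm reference). Activity is the drop in mean absorbance against untreated growth control. FICs and their summed FIC index are taken at 50% reduction in metabolic activity.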

Data set [16] has as its system Candida albicans. Description: Synergistic antifungal activity against Candida albicans ATCC 90028 at 1.25 ug/ml after 48 hrs in presence of 2.5 ug/ml fluconazol by checkerboard assay relative to control. The format is functional. In short, it runs like this:
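Checkerboard microdilution (M27-A3) on C. albicans ATCC 90028 in RPMI 1640: fluconazole (80-1.25 µg/mL) crossed with tetrazole (80-1.25 µg/mL final), incubated at 35°C for 48 h. Growth by OD405 at 18 and 48 h, endpoint taken as 100% inhibition. FIC index = sum of the two agents' FICs; <1 synergism, >1 antagonism.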

Data set [17] has as its system Candida albicans. Description: Ratio of MIC for Candida albicans ATCC 90028 in absence of ergosterol to MIC for Candida albicans ATCC 90028 in presence of ergosterol. The format is functional. In short, it runs like this:
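MICs per modified M27-A3 in RPMI with or without ergosterol (final 400 µg/mL, dissolved in 10% DMSO/1% Tween 80 with heating). Inoculum 10³ CFU/mL; tetrazoles and itraconazole tested at 512–1 µg/mL, amphotericin B at 125–0.24 µg/mL. Plates were incubated at 35°C and read at 72 h; MIC was the lowest concentration with no visible growth. Run in triplicate on three days, geometric means.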

Turning to `CCOC(=O)CCn1nnc(-c2ccccc2)n1`, the Activity in the data set on Candida albicans [1] is given as 59.12%; in the data set with Candida albicans [3] it was 65.41%; in the data set with Candida albicans [8], 97.03%; in the data set with Candida albicans [12], 1.67%; with Candida albicans [13], 0.1%. Besides, the outcome with Candida albicans [2], in the data set on Candida albicans [5] and in the data set with Candida albicans [10] was Active. Further, the survival at 96 h in data set [4], in data set [7] and in [9] was 100% each time. In the data set on Candida albicans [6], the result was inactive. Further, the Survival entry with Candida albicans [11] is “<=18 hr”. Further, the “growth inhibition (GI)” value in the data set on Candida albicans [14] is “Active”.

As for `Cc1ccc(-c2nnn(CCCN3CCOCC3)n2)cc1`, in the data set on Candida albicans [15], the “fractional inhibitory concentration index (FICI)” value is on record as above 6.25. Besides, the Activity in the data set with Candida albicans [3] was 14.18%. In addition, the “growth inhibition (GI)” value in the data set on Candida albicans [16] is 99.23%.

Consider `ClCCCn1nnnc1-c1ccccc1Cl`, for which the “fractional inhibitory concentration index (FICI)” value with Candida albicans [15] was above 10. Besides, the Ratio with Candida albicans [17] is on record as 2. Also, the survival at 96 h in data set [4], in [7] and in data set [9] was 100% throughout. Further, the “growth inhibition (GI)” value with Candida albicans [16] is reported as 99.64%. Also, the Activity in the data set on Candida albicans [8] came to 89.92%; with Candida albicans [12], 1.85%; with Candida albicans [13] it was 8%. The “growth inhibition (GI)” value with Candida albicans [14] is “inactive”.
